Measurements reported in ChEMBL document CHEMBL1944595, “1,4-diarylpiperazines and analogs as anti-tubercular agents: synthesis and biological evaluation” (Eur J Med Chem, 2012).
Values after ≈ are worked out from the molar mass of the structure shown.

How the values were obtained:
Assay type in all cases: functional
[1] = test system: Mycobacterium tuberculosis; assay: Antibacterial activity against Mycobacterium tuberculosis H37Rv harboring pSMT1 encoding Vibrio harveyi luxAB gene at 1 uM after 7 days by luminometric analysis; details: 168 h, read-out: GI
How it was run: (§1)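 Same extracellular assay. Bacteria seeded at 1000 RLU per well in Sauton + 10% FCS. Compounds added from 1 mM DMSO stocks to final 10, 1 or 0.1 per well. Incubated 7 days at 37 °C, 5% CO2. Wells harvested, washed four times with PBS and pooled. 1% n-decanal added and luminescence read over 10 s. Percent growth inhibition calculated against untreated control cultures.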

[2] = test system: Mycobacterium tuberculosis; assay: Antibacterial activity against Mycobacterium tuberculosis H37Rv harboring pSMT1 encoding Vibrio harveyi luxAB gene infected in mouse J774.A1 cells at 2 uM after 5 days by luminometric analysis; details: J774.A1, 120 h, read-out: GI
How it was run: (§2)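 J774.A1 macrophages seeded at 40 000 per well and rested overnight. Infected with 4000 RLU of luminescent H37Rv (MOI 0.1) in DMEM with penicillin/Fungizone, with compound dilutions added. Treated 5 days, then washed, given 1 h 1% gentamicin, and lysed with 1% Triton X-100. Lysate luminescence read over 10 s with n-decanal. Inhibition relative to untreated infected cells; six replicate cultures.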

[3] = test system: Mycobacterium tuberculosis; assay: Antibacterial activity against Mycobacterium tuberculosis H37Rv harboring pSMT1 encoding Vibrio harveyi luxAB gene after 7 days by luminometric analysis; details: 168 h
[4] = test system: Mycobacterium tuberculosis; assay: Antibacterial activity against Mycobacterium tuberculosis H37Rv harboring pSMT1 encoding Vibrio harveyi luxAB gene at 0.1 uM after 7 days by luminometric analysis; details: 168 h, read-out: GI; how it was run: as §1
[5] = test system: Mycobacterium tuberculosis; assay: Antibacterial activity against Mycobacterium tuberculosis H37Rv harboring pSMT1 encoding Vibrio harveyi luxAB gene at 10 uM after 7 days by luminometric analysis; details: 168 h, read-out: GI; how it was run: as §1
[6] = test system: Mycobacterium tuberculosis; assay: Antibacterial activity against Mycobacterium tuberculosis H37Rv harboring pSMT1 encoding Vibrio harveyi luxAB gene infected in mouse J774.A1 cells at 0.5 uM after 5 days by luminometric analysis; details: J774.A1, 120 h, read-out: GI; how it was run: as §2
[7] = test system: Mycobacterium tuberculosis; assay: Antibacterial activity against Mycobacterium tuberculosis H37Rv harboring pSMT1 encoding Vibrio harveyi luxAB gene infected in mouse J774.A1 cells at 1 uM after 5 days by luminometric analysis; details: J774.A1, 120 h, read-out: GI; how it was run: as §2
[8] = test system: Mycobacterium tuberculosis; assay: Antimicrobial activity against multidrug-resistant Mycobacterium tuberculosis LAM1 by BACTEC 460-TB method
How it was run: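 Clinical MDR LAM-1 isolate, resistant to isoniazid, rifampicin, rifabutin and prothionamide. Pre-cultured in 7H9-based BACTEC vial to growth index 300. 100 µL inoculated into a new vial with compound dilutions prepared in 7H9 + 10% OADC. GI read daily. MIC99 determined by comparison with an untreated culture diluted 100-fold at inoculation.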

SMILES	inhibition of growth at 1 µM [1]	inhibition in vivo at 2 µM [2]	MIC50 [3]	inhibition of growth at 0.1 µM [4]	inhibition of growth at 10 µM [5]	inhibition in vivo at 0.5 µM [6]	inhibition in vivo at 1 µM [7]	MIC99 [8]
CNC(=N)c1ccc(N2CCN(c3ccccc3)CC2)cc1.Cl	< 10%	14.9%	15.9 µM	< 10%	16%	-0.8%	6.43%	–
Cl.N=C(N)c1ccc(N2CCN(c3ccccc3)CC2)cc1	< 10%	1.83%	29.6 µM	< 10%	14%	-0.47%	0.41%	–
N=C(NCCc1ccccc1)c1ccc(N2CCN(c3ccccc3)CC2)cc1	56%	–	–	< 10%	97%	–	–	–
CCC(CC)NC(=N)c1ccc(N2CCN(c3ccccc3)CC2)cc1	19%	–	–	< 10%	67%	–	–	–
O=[N+]([O-])c1cccc(NCCNc2cccc([N+](=O)[O-])c2)c1	< 10%	–	–	< 10%	13%	–	–	–
N=C(N)c1ccc(NCCNc2ccccc2)cc1	< 10%	–	–	< 10%	< 100%	–	–	–
CCCCCCCCNC(=N)c1ccc(N2CCN(c3ccccc3)CC2)cc1.Cl	94%	71.6%	0.072 µM	61%	100%	15.2%	31.1%	1.17 µM
CCCCCCNC(=N)c1ccc(N2CCN(c3ccccc3)CC2)cc1.Cl	91%	88.1%	0.264 µM	49%	99%	67.1%	79.2%	2.11 µM
CCCCCCNC(=N)c1ccc(NCCNc2ccccc2)cc1	48%	–	–	23%	93%	–	–	–
CCCCCCCNC(=N)c1ccc(N2CCN(c3ccccc3)CC2)cc1.Cl	94%	83.3%	0.091 µM	47%	100%	61.1%	64.2%	1.48 µM
CCC(CC)NC(=N)c1ccc(NCCNc2ccccc2)cc1	19%	–	–	10%	63%	–	–	–
CCCNC(=N)c1ccc(N2CCN(c3ccccc3)CC2)cc1.Cl	< 10%	26.1%	7.01 µM	< 10%	33%	5.62%	12.9%	–
CCCCCNC(=N)c1ccc(N2CCN(c3ccccc3)CC2)cc1.Cl	39%	64.7%	1.2 µM	< 10%	95%	44.7%	53.6%	3.85 µM
CCNC(=N)c1ccc(N2CCN(c3ccccc3)CC2)cc1.Cl	< 10%	22.5%	11.9 µM	< 10%	10%	3.93%	13.4%	–
N#Cc1ccccc1NCCNc1ccccc1C#N	< 10%	–	–	< 10%	< 10%	–	–	–
CCCCNC(=N)c1ccc(N2CCN(c3ccccc3)CC2)cc1.Cl	< 10%	50.6%	2.16 µM	< 10%	66%	25.6%	31.6%	–
O=[N+]([O-])c1ccc(N2CCN(c3ccccc3)CC2)cc1	< 10%	–	–	< 10%	26%	–	–	–
CCCCCCCCCCCCNC(=N)c1ccc(N2CCN(c3ccccc3)CC2)cc1.Cl	97%	44.9%	0.052 µM	68%	100%	10.7%	23.4%	0.95 µM
N#Cc1ccc(N2CCN(c3ccc(C#N)cc3)CC2)cc1	< 10%	–	–	< 10%	22%	–	–	–
N#Cc1ccc(N2CCN(c3ccccc3)CC2)cc1	< 10%	–	–	< 10%	23%	–	–	–
NNC(=O)c1ccncc1 [ISONIAZID]	100%	51.4%	0.465 µM (≈ 0.0638 µg/mL)	98%	100%	9.77%	29.4%	–
N#Cc1cccc(NCCNc2cccc(C#N)c2)c1	< 10%	–	–	< 10%	< 10%	–	–	–
N#Cc1ccc(NCCNc2ccc(C#N)cc2)cc1	< 10%	–	–	< 10%	10%	–	–	–
O=[N+]([O-])c1ccc(NCCNc2ccc([N+](=O)[O-])cc2)cc1	< 10%	–	–	< 10%	16%	–	–	–
O=[N+]([O-])c1ccc(N2CCN(c3ccc([N+](=O)[O-])cc3)CC2)cc1	10%	–	–	< 10%	13%	–	–	–
Nc1ccc(N2CCN(c3ccc(N)cc3)CC2)cc1	10%	–	–	< 10%	27%	–	–	–
Nc1ccc(N2CCN(c3ccccc3)CC2)cc1	< 10%	–	–	< 10%	30%	–	–	–
O=[N+]([O-])c1ccccc1NCCNc1ccccc1[N+](=O)[O-]	< 10%	–	–	< 10%	< 10%	–	–	–
